The target in assay [1] is T1, Angiotensin-converting enzyme (Rattus norvegicus) (UniProt P47820).
T1 sequence (whole entry): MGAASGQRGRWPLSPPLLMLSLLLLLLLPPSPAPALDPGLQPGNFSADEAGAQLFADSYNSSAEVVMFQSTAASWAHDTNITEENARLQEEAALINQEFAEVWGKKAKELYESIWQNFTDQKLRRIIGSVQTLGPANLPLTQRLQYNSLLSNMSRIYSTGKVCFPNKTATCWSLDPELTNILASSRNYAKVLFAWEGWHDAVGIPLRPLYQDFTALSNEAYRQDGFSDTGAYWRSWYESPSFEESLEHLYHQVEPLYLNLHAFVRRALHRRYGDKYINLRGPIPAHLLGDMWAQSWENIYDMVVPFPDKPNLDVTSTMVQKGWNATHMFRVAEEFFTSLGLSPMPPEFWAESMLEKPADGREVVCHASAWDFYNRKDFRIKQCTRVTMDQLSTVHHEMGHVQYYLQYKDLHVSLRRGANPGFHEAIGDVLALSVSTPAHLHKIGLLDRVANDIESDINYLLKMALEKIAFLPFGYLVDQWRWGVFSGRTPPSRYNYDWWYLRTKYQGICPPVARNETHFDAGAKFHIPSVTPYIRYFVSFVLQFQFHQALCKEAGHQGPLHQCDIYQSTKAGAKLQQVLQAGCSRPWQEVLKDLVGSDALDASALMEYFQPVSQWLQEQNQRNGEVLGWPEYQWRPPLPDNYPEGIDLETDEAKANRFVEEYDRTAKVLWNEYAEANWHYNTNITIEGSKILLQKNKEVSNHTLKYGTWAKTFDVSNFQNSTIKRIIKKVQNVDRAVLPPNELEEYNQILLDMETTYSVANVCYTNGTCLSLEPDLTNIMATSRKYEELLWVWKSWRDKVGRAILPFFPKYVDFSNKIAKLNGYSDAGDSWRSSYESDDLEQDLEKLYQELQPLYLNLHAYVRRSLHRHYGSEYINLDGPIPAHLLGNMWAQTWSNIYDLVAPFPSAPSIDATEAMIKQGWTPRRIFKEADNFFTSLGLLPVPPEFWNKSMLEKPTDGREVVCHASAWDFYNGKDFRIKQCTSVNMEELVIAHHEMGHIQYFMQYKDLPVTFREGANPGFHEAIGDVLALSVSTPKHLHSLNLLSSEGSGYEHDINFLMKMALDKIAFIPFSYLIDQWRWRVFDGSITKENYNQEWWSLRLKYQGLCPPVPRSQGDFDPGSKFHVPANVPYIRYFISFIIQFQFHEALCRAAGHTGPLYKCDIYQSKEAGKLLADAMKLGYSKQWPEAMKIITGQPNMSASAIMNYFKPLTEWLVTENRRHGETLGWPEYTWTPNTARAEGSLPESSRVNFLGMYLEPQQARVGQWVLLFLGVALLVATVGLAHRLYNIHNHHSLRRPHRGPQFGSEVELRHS
Nature of the assay: Compound was tested for plasma inhibition of Angiotensin I converting enzyme activity in the conscious rat. Expressed as Inhibition of AI pressor response at 2 hr at a dose of 12.4 mg/kg po. More on the design: dose 12.4 mg/kg. In kind it is organism-based. In a few lines:
(§1)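 Male conscious normotensive Sprague-Dawley rats (275-390 g), given femoral arterial and venous catheters under methohexital sodium (75 mg/kg ip) anesthesia. Next day, pressor responses to three angiotensin-I challenges (300 ng/kg iv) recorded by direct arterial pressure. Compound then dosed orally, and AI challenge repeated at set times. Each post-dose response compared with the mean of the three baseline responses, giving % inhibition.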

Assay [2] concerns the target T1, Angiotensin-converting enzyme (Rattus norvegicus). Nature of the assay: Compound was tested for plasma inhibition of Angiotensin I converting enzyme activity in the conscious rat. Expressed as Inhibition of AI pressor response at 1 hr at a dose of 12.4 mg/kg po. In kind it is organism-based. Also noted: dose 12.4 mg/kg. In a few lines:
as §1

For assay [3] the target is unchanged. Nature of the assay: Compound was tested for plasma inhibition of Angiotensin I converting enzyme activity in the conscious rat. Expressed as Inhibition of AI pressor response at 4 hr at a dose of 12.4 mg/kg po. The class given is organism-based. Also noted: dose 12.4 mg/kg. Put shortly: as §1
The subject of assay [4] is Rattus norvegicus. Nature of the assay: Plasma ANF Concentration in the Conscious Rat at a dose of 12.4 (p.o.) mg/kg at 0.5 h. In kind it is functional. Put shortly:
(§2)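 Male Sprague-Dawley rats (275-390 g) received femoral artery and vein catheters under ketamine (150 mg/kg)/acepromazine and recovered for 24 h, tethered, before study conscious. ratANF(99-126) was infused at 450 ng/kg/min iv for 5 h. Baseline blood was drawn at 60 min into the infusion, then compound was given po.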

Assay [5] concerns Rattus norvegicus. Nature of the assay: Plasma ANF Concentration in the Conscious Rat at a dose of 12.4 (p.o.) mg/kg at 1 h. In kind it is functional. Put shortly: as §2
In assay [6] the test system is Rattus norvegicus. Nature of the assay: Plasma ANF Concentration in the Conscious Rat at a dose of 12.4 (p.o.) mg/kg at 2 h. The class given is functional. Put shortly: as §2
In assay [7] the test system is Rattus norvegicus. Briefly: Plasma ANF Concentration in the Conscious Rat at a dose of 12.4 (p.o.) mg/kg at 4 h. In kind it is functional. Put shortly:
as §2

Assay [8] concerns the target T1, Angiotensin-converting enzyme (Rattus norvegicus). Briefly: Compound was tested for plasma inhibition of Angiotensin I converting enzyme activity in the conscious rat. Expressed as Inhibition of AI pressor response at 6 hr at a dose of 12.4 mg/kg po. In kind it is organism-based. Also noted: dose 12.4 mg/kg. Put shortly: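 Male conscious normotensive Sprague-Dawley rats (275-390 g), prepared under methohexital sodium (75 mg/kg ip) with femoral arterial and venous catheters. The next day, pressor responses to three angiotensin-I challenges (300 ng/kg iv) were recorded. Compound was then given orally and angiotensin-I challenges were repeated at set times. Percent inhibition is relative to the mean of the three baseline responses.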

The target is the same in assay [9]. Briefly: Compound was tested for plasma inhibition of ACE activity in the conscious rat. Expressed as Inhibition of AI pressor response at 1 hr at a dose of 12.4 mg/kg po. In kind it is organism-based. More on the design: dose 12.4 mg/kg. In a few lines: as §1
Assay [10] shares this target. Nature of the assay: Compound was tested for plasma inhibition of Angiotensin I converting enzyme activity in the conscious rat. Expressed as Inhibition of AI pressor response at 2 hr at a dose of 13 mg/kg po. In kind it is organism-based. Also noted: dose 13 mg/kg. In a few lines: (§3)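 Male conscious normotensive Sprague-Dawley rats (275-390 g), fitted under methohexital (75 mg/kg ip) with femoral arterial and venous catheters for direct blood pressure. Next day, pressor responses to three angiotensin-I challenges (300 ng/kg iv) were recorded. Compound was then given po and AI challenge repeated at scheduled times. Each post-dose response was compared with the mean of the three initial responses.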

The target is the same in assay [11]. Nature of the assay: Compound was tested for plasma inhibition of Angiotensin I converting enzyme activity in the conscious rat. Expressed as Inhibition of AI pressor response at 6 hr at a dose of 13 mg/kg po. In kind it is organism-based. Also noted: dose 13 mg/kg. In a few lines: as §3
The target is the same in assay [12]. Nature of the assay: Compound was tested for plasma inhibition of Angiotensin I converting enzyme activity in the conscious rat. Expressed as Inhibition of AI pressor response at 1 hr at a dose of 13 mg/kg po. Also noted: dose 13 mg/kg. The class given is organism-based. Put shortly:
as §3

Assay [13] has the same target. Briefly: Compound was tested for plasma inhibition of Angiotensin I converting enzyme activity in the conscious rat. Expressed as Inhibition of AI pressor response at 4 hr at a dose of 13 mg/kg po. More on the design: dose 13 mg/kg. In kind it is organism-based. Put shortly:
as §3

Each structure is given as a SMILES string.

The term inhibition denotes the relative decrease from the control value, in per cent. A higher inhibition goes with a response far below the control. Take `CCCCOC(=O)[C@H](Cc1ccc(O)cc1)NC(=O)C1(NC(=O)[C@H](SC(C)=O)C(C)C)CCCC1`: the inhibition turned out to be 78% in [1], 76% in [2], 70% in assay [3] and 72% in [8]. In addition, the Control with Rattus norvegicus [4] came out at 131%; with Rattus norvegicus [5], 133%; with Rattus norvegicus [6], 178%; in the assay with Rattus norvegicus [7], 185%.
As for `CCOC(=O)[C@H](Cc1ccc(OCC)cc1)NC(=O)C1(NC(=O)[C@H](SC(C)=O)C(C)C)CCCC1`, the inhibition came to 76% in assay [1], 88% in assay [9], 73% in [3] and 70% in [8].
For `CCOC(=O)[C@H](Cc1ccc(O)cc1)NC(=O)C1(NC(=O)[C@H](SC(=O)C2CCCC2)C(C)C)CCCC1`, the inhibition in assay [10] came to 33%; in assay [11], 38%; in [12], 34%; in [13], 55%.
